Measured values as given in ChEMBL document CHEMBL3877250, “Design, synthesis, and biological evaluation of (2E)-(2-oxo-1, 2-dihydro-3H-indol-3-ylidene)acetate derivatives as anti-proliferative agents through ROS-induced cell apoptosis” (Eur J Med Chem, 2016).
Activity calls are given as the source filed them. No cut-off for these calls is given here.

Tests used:
[1] = Cytotoxicity against human Saos2 cells assessed as growth inhibition at 20 uM after 72 hrs by CCK-8 assay; type: functional; settings: SAOS-2, 72 h, read-out: GI
Method in brief: (§1)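 Cells kept in RPMI 1640 with 10% heat-inactivated fetal calf serum and 1% streptomycin/penicillin at 37 °C, 5% CO2. After compound exposure, CCK-8 was added and cells were incubated 4 h at 37 °C, then absorbance was read at 450 nm. Viability is relative to untreated cells (100%). IC50 comes from nonlinear regression, mean of three separate determinations. Single-concentration screen at 20 µM.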

[2] = Cell cycle arrest in human HCT116 cells assessed as G2/M phase accumulation at 2 uM after 48 hrs by Annexin V-FITC/propidium iodide staining based flow cytometry (reference value: 25.3%); type: functional; settings: HCT-116
HCT-116 [3] = assay: Induction of apoptosis in human HCT116 cells assessed as late apoptotic cells at 1 uM after 48 hrs by Annexin V-FITC/propidium iodide staining based flow cytometry (reference value: 6.7%); type: functional
[4] = Cell cycle arrest in human HCT116 cells assessed as G2/M phase accumulation at 0.5 uM after 48 hrs by Annexin V-FITC/propidium iodide staining based flow cytometry (reference value: 25.3%); type: functional; settings: HCT-116
[5] = Cell cycle arrest in human HCT116 cells assessed as G2/M phase accumulation at 1 uM after 48 hrs by Annexin V-FITC/propidium iodide staining based flow cytometry (reference value: 25.3%); type: functional; settings: HCT-116
HCT-116 [6] = assay: Induction of apoptosis in human HCT116 cells assessed as necrotic cells at 16 uM after 48 hrs by Annexin V-FITC/propidium iodide staining based flow cytometry (reference value: 0.8%); type: functional
[7] = Cytotoxicity against human OVCAR3 cells assessed as growth inhibition at 20 uM after 72 hrs by CCK-8 assay; type: functional; settings: OVCAR-3, 72 h, read-out: GI; method in brief: as §1
[8] = Cytotoxicity against human MDA-MB-231 cells after 72 hrs by CCK-8 assay; type: functional, cell-based; settings: MDA-MB-231, 72 h; method in brief: as §1
[9] = Cell cycle arrest in human HCT116 cells assessed as G2/M phase accumulation at 4 uM after 48 hrs by Annexin V-FITC/propidium iodide staining based flow cytometry (reference value: 25.3%); type: functional; settings: HCT-116
[10] = Cell cycle arrest in human HCT116 cells assessed as S phase accumulation at 2 uM after 48 hrs by Annexin V-FITC/propidium iodide staining based flow cytometry (reference value: 28.43%); type: functional; settings: HCT-116
[11] = Cell cycle arrest in human HCT116 cells assessed as G2/M phase accumulation at 3 uM after 48 hrs by Annexin V-FITC/propidium iodide staining based flow cytometry (reference value: 25.3%); type: functional; settings: HCT-116
[12] = Cytotoxicity against human HCT116 cells assessed as growth inhibition at 20 uM after 72 hrs by CCK-8 assay; type: functional; settings: HCT-116, 72 h, read-out: GI; method in brief: as §1
HCT-116 [13] = assay: Induction of apoptosis in human HCT116 cells assessed as late apoptotic cells at 8 uM after 48 hrs by Annexin V-FITC/propidium iodide staining based flow cytometry (reference value: 6.7%); type: functional
[14] = Cytotoxicity against human SK-BR-3 cells assessed as growth inhibition at 20 uM after 72 hrs by CCK-8 assay; type: functional; settings: SK-BR-3, 72 h, read-out: GI; method in brief: as §1
HCT-116 [15] = assay: Induction of apoptosis in human HCT116 cells assessed as live cells at 4 uM after 48 hrs by Annexin V-FITC/propidium iodide staining based flow cytometry (reference value: 88.7%); type: functional
HCT-116 [16] = assay: Induction of apoptosis in human HCT116 cells assessed as early apoptotic cells at 1 uM after 48 hrs by Annexin V-FITC/propidium iodide staining based flow cytometry (reference value: 3.8%); type: functional
Method in brief: (§2)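 HCT116 seeded at 2×10^5 cells/well, cultured 6 h, then treated 48 h at 0.1, 0.5, 1, 4, 8 or 16 µM; DMSO (0.1%) served as vehicle. Cells washed twice in cold PBS, resuspended in binding buffer with FITC Annexin V and PI for 15 min at RT in the dark, diluted, and run on flow cytometry within 1 h.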

[17] = Cytotoxicity against human SW480 cells after 72 hrs by CCK-8 assay; type: functional, cell-based; settings: SW480, 72 h; method in brief: as §1
[18] = Antitumor activity against human HepG2 cells assessed as growth inhibition at 20 uM after 72 hrs by CCK-8 assay; type: functional; settings: HepG2, 72 h, read-out: GI; method in brief: as §1
[19] = Cytotoxicity against human OVCAR3 cells after 72 hrs by CCK-8 assay; type: functional, cell-based; settings: OVCAR-3, 72 h; method in brief: as §1
[20] = Cell cycle arrest in human HCT116 cells assessed as G1 phase accumulation at 3 uM after 48 hrs by Annexin V-FITC/propidium iodide staining based flow cytometry (reference value: 40.83%); type: functional; settings: HCT-116
HCT-116 [21] = assay: Induction of apoptosis in human HCT116 cells assessed as live cells at 1 uM after 48 hrs by Annexin V-FITC/propidium iodide staining based flow cytometry (reference value: 88.7%); type: functional
[22] = Cytotoxicity against human SW480 cells assessed as growth inhibition at 20 uM after 72 hrs by CCK-8 assay; type: functional; settings: SW480, 72 h, read-out: GI; method in brief: as §1
[23] = Cell cycle arrest in human HCT116 cells assessed as sub-G1 phase accumulation at 3 uM after 48 hrs by Annexin V-FITC/propidium iodide staining based flow cytometry (reference value: 4.36%); type: functional; settings: HCT-116
HCT-116 [24] = assay: Induction of apoptosis in human HCT116 cells assessed as necrotic cells at 1 uM after 48 hrs by Annexin V-FITC/propidium iodide staining based flow cytometry (reference value: 0.8%); type: functional
[25] = Cell cycle arrest in human HCT116 cells assessed as S phase accumulation at 0.5 uM after 48 hrs by Annexin V-FITC/propidium iodide staining based flow cytometry (reference value: 28.43%); type: functional; settings: HCT-116
HCT-116 [26] = assay: Induction of apoptosis in human HCT116 cells assessed as late apoptotic cells at 0.1 uM after 48 hrs by Annexin V-FITC/propidium iodide staining based flow cytometry (reference value: 6.7%); type: functional
[27] = Cell cycle arrest in human HCT116 cells assessed as sub-G1 phase accumulation at 1 uM after 48 hrs by Annexin V-FITC/propidium iodide staining based flow cytometry (reference value: 4.36%); type: functional; settings: HCT-116
[28] = Cell cycle arrest in human HCT116 cells assessed as G1 phase accumulation at 0.1 uM after 48 hrs by Annexin V-FITC/propidium iodide staining based flow cytometry (reference value: 40.83%); type: functional; settings: HCT-116
HCT-116 [29] = assay: Induction of apoptosis in human HCT116 cells assessed as increase in Bax protein level after 9 hrs by Western blot method; type: functional, cell-based
Method in brief: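 HCT116 cells plated at 4 × 10⁵ cells/well in six-well plates. Incubated with or without compound for 9 h, then proteins extracted. Lysates resolved by 12% SDS-PAGE and immunoblotted with anti-Bax and anti-Bcl-2 antibodies.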

[30] = Cytotoxicity against human HCT116 cells after 72 hrs by CCK-8 assay; type: functional, cell-based; settings: HCT-116, 72 h; method in brief: as §1
[31] = Cell cycle arrest in human HCT116 cells assessed as G2/M phase accumulation at 0.1 uM after 48 hrs by Annexin V-FITC/propidium iodide staining based flow cytometry (reference value: 25.3%); type: functional; settings: HCT-116
HCT-116 [32] = assay: Induction of apoptosis in human HCT116 cells assessed as early apoptotic cells at 4 uM after 48 hrs by Annexin V-FITC/propidium iodide staining based flow cytometry (reference value: 3.8%); type: functional; method in brief: as §2

Work on `CC(C)(C)OC(=O)/C=C1/C(=O)Nc2ccccc21` yielded an inhibition of growth at 20 µM [1] of 83.3%, an Activity [2] of 29.3% and an Activity (HCT-116 [3]) of 9.1%. It also gave an Activity [4] of 27.4%, an Activity [5] of 33.1% and an Activity (HCT-116 [6]) of 2.1%. For the same compound, the inhibition of growth at 20 µM [7] was 59.6%, the IC50 [8] was 2.52 µM and the Activity [9] was 11.7%. It also gave an Activity [10] of 25.2%, an Activity [11] of 22.6% and an inhibition of growth at 20 µM [12] of 89.5%. For the same compound, the Activity (HCT-116 [13]) was 13.6%, the inhibition of growth at 20 µM [14] was 87.3% and the Activity (HCT-116 [15]) was 89.1%. The Activity (HCT-116 [16]) was 2.6%, the IC50 [17] was 5.68 µM and the inhibition of growth at 20 µM [18] was 86.1%. For the same compound, the IC50 [19] was 6.55 µM, the Activity [20] was 35.6% and the Activity (HCT-116 [21]) was 87.9%. It also gave an inhibition of growth at 20 µM [22] of 78.1%, an Activity [23] of 5.11% and an Activity (HCT-116 [24]) of 1.3%. For the same compound, the Activity [25] was 28.9%, the Activity (HCT-116 [26]) was 6.2% and the Activity [27] was 1.06%. The Activity [28] was 40.8%, the Activity (HCT-116 [29]) was “Active” and the IC50 [30] was 2.64 µM. The Activity [31] was 20.6% and the Activity (HCT-116 [32]) was 3.6%.
